From ChEMBL document CHEMBL1127411, “Chemical and biological evaluation of hydrolysis products of cyclophosphamide” (J Med Chem, 1994) come the findings set out here.

Activity calls are given as the source filed them.

Data set [1] is described as follows: Lethal dose was evaluated after single intraperitoneal injection in mice. It counts as toxicity, organism-based. As to conditions: mouse, in vivo, ip. The gist of the method:
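Male CD2F1 mice, 6–8 weeks old, two per dose group, single ip injection. Observed 28 days for lethality and clinical signs of toxicity; approximate LD₅₀ estimated from deaths.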

Data set [2] is described as follows: Antitumor efficacy evaluated after single dose of 316 mg/kg; NE = No effect. It counts as functional, organism-based. Also on record: dose 316 mg/kg. An outline of the steps:
(§1)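 Male CD2F1 mice, six per group, inoculated ip with 10⁶ freshly harvested P388 cells in 0.2 mL phosphate-buffered saline. Test substance given ip either once on day 1 or daily on days 1–4; controls received solvent. Median survival time recorded per group; increase of life span expressed as percentage of control.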

Data set [3] in a line: Antitumor efficacy evaluated after fractionated dose of 4*100 mg/kg; NE = No effect. It counts as functional, organism-based. An outline of the steps: as §1
Data set [4] can be described thus: Antitumor efficacy evaluated after single intraperitoneal dose of 68.1 mg/kg on consecutive days; NE = No effect. It counts as functional, organism-based. More on the design: dose 68.1 mg/kg. The gist of the method:
as §1

Data set [5] in a line: Antitumor efficacy evaluated after single intraperitoneal dose of 215 mg/kg; NE = No effect. It counts as functional, organism-based. More on the design: dose 215 mg/kg. An outline of the steps: as §1
The nature of data set [6]: The half life at a physiological pH.
Data set [7] is described as follows: The half life at a pH 1.2. Particulars: buffer.

A word on the LD50: it is the dose expected to kill half of the subjects tested. Read a high LD50 as lower toxicity. `NCCCOP(=O)(O)O`: in data set [1], the LD50 worked out at 1000 mg/kg.

`O=P1(O)OCCCNCCN1CCCl` yielded an LD50 in data set [1] of 1000 mg/kg. In addition, the Efficacy result in data set [2] and in data set [3] was “inactive” each time.

`O=P(O)(O)OCCCNCCNCCCl`: the LD50 in data set [1] came to 700 mg/kg. Moreover, the Efficacy result in data set [4] and in data set [5] was “inactive” throughout.

The half-life is the time needed for the level to fall by half in the phase considered. `O=P1(N(CCCl)CCCl)NCCCO1` (stereo not given) [CYCLOPHOSPHAMIDE ANHYDROUS] registered an LD50 in data set [1] of 620 mg/kg. Further, the results for the half-life in data set [6] and in data set [7] were 158 h and 33.6 h, respectively.
